From ChEMBL document CHEMBL1142303, “Imidazo[2,1-b]thiazole system: a scaffold endowing dihydropyridines with selective cardiodepressant activity” (J Med Chem, 2008)
The source made the active and inactive calls. The rule behind the calls is not given here.

Columns and labels:
Cavia porcellus [1] = species on record: Cavia porcellus; assay: Inotropic activity at L type calcium channel in guinea pig left atrium assessed as decrease in tension at 10 uM relative to control; type: tissue-based; design: scale not given: the % may be the effect or the level left; conditions: Cardiac atrium
HEK293 [2] = assay: (§1) Displacement of (+)-[5-methyl-3H][…] from L type calcium channel Cav1.2b in rabbit expressed in HEK293 cells; type: cell-based; conditions: Oryctolagus cuniculus
In short: (§2)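 Intact HEK-293 cells transfected with rabbit Cav1.2a (α1C-a) or Cav1.2b (α1C-b) plasmid, labelled with (+)-[5-methyl-3H]PN200-110. Nonspecific binding about 10–20% of total. IC50 is mean ± S.E.M. of three independent experiments.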

Cavia porcellus [3] = species on record: Cavia porcellus; assay: Chronotropic activity at L type calcium channel in guinea pig right atrium assessed as decrease in spontaneous beating at 1 uM relative to control; type: tissue-based; design: scale not given: the % may be the effect or the level left; conditions: Cardiac atrium
[4] = Inotropic activity at L type calcium channel in guinea pig left atrium assessed as decrease in tension; type: tissue-based; conditions: Cavia porcellus, Cardiac atrium
In short: (§3)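 Guinea-pig atria: left atrium driven at 1 Hz for inotropy, spontaneously beating right atrium for chronotropy. Increasing cumulative doses, readout is percent decrease. EC50 (inotropic) and EC30 (chronotropic) by Litchfield–Wilcoxon probit analysis on log concentration–response curves, n = 6–7. Not calculated when the maximum effect was below 50%.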

Cavia porcellus [5] = species on record: Cavia porcellus; assay: Chronotropic activity at L type calcium channel in guinea pig right atrium assessed as decrease in spontaneous beating; type: tissue-based; conditions: Cardiac atrium; in short: as §3
Cavia porcellus [6] = species on record: Cavia porcellus; assay: Activity at L type calcium channel in K+ depolarized guinea pig aortic strip assessed as inhibition of calcium induced contraction at 5 uM; type: tissue-based; design: scale not given: the % may be the effect or the level left; conditions: Aorta
In short: (§4)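 Guinea-pig aortic strips depolarized with 80 mM K+. Drugs added cumulatively. Readout is percent inhibition of calcium-induced contraction, n = 5–6. Control versus treated values tested at each concentration by Student's t-test, P < 0.05.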

[7] = Displacement of (+)-[5-methyl-3H][…] from L type calcium channel in guinea pig heart ventricles; design: species or system Cavia porcellus
In short: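 Guinea-pig ventricular membranes incubated with 0.5 nM (+)-[5-methyl-3H]PN200-110 and test compounds at 0.1–50 µM in a competitive radioligand assay. Ki and IC50 reported as mean ± S.E.M. Student's t-test, significance P < 0.001.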

HEK293 [8] = assay: (§5) Displacement of (+)-[5-methyl-3H][…] from L type calcium channel Cav1.2a in rabbit expressed in HEK293 cells; type: cell-based; conditions: Oryctolagus cuniculus; in short: as §2
Cavia porcellus [9] = species on record: Cavia porcellus; assay: Inotropic activity at L type calcium channel in guinea pig left atrium assessed as decrease in tension at 1 uM relative to control; type: tissue-based; design: scale not given: the % may be the effect or the level left; conditions: Cardiac atrium
[10] = Activity at L type calcium channel in K+ depolarized guinea pig longitudinal smooth muscle assessed as inhibition of calcium induced contraction; design: species or system Cavia porcellus
Cavia porcellus [11] = species on record: Cavia porcellus; assay: Chronotropic activity at L type calcium channel in guinea pig right atrium assessed as decrease in spontaneous beating at 10 uM relative to control; type: tissue-based; design: scale not given: the % may be the effect or the level left; conditions: Cardiac atrium
Cavia porcellus [12] = species on record: Cavia porcellus; assay: Activity at L type calcium channel in K+ depolarized guinea pig aortic strip assessed as inhibition of calcium induced contraction at 50 uM; type: tissue-based; design: scale not given: the % may be the effect or the level left; conditions: Aorta; in short: as §4
Cavia porcellus [13] = species on record: Cavia porcellus; assay: Activity at L type calcium channel in K+ depolarized guinea pig longitudinal smooth muscle assessed as inhibition of calcium induced contraction at 10 uM; design: scale not given: the % may be the effect or the level left
Heart [14] = assay: Cardiovascular activity in perfused guinea pig heart assessed as change in maximal rate of rise in left ventricular pressure at 10 uM by ECG; type: functional, Cavia porcellus
In short: (§6)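 Perfused guinea-pig heart. Percentage change from basal value at the highest concentration tested, 10 µM. Parameters: +(dP/dt)max, heart rate, coronary perfusion pressure, PR interval and QT interval from ECG.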

Heart [15] = assay: Cardiovascular activity in perfused guinea pig heart assessed as change in heart rate at 10 uM by ECG; type: functional, Cavia porcellus; in short: as §6
Heart [16] = assay: Cardiovascular activity in perfused guinea pig heart assessed as change in coronary perfusion pressure at 10 uM by ECG; type: functional, Cavia porcellus; in short: as §6
Heart [17] = assay: Cardiovascular activity in perfused guinea pig heart assessed as change in atrioventricular conduction time at 10 uM by ECG; type: functional, Cavia porcellus; in short: as §6
Heart [18] = assay: Cardiovascular activity in perfused guinea pig heart assessed as change in ventricular repolarization time at 10 uM by ECG; type: functional, Cavia porcellus; in short: as §6
Cavia porcellus [19] = species on record: Cavia porcellus; assay: Activity at L type calcium channel in K+ depolarized guinea pig longitudinal smooth muscle assessed as inhibition of calcium induced contraction at 5 nM; design: scale not given: the % may be the effect or the level left
Heart [20] = assay: Cardiovascular activity in perfused guinea pig heart assessed as change in maximal rate of rise in left ventricular pressure at 10 nM by ECG; type: functional, Cavia porcellus
In short: (§7)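 Guinea-pig heart: values are % change from basal. Parameters are +(dP/dt)max, heart rate, coronary perfusion pressure, PR and QT intervals. Highest concentration tested 10 µM.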

[21] = as §1; type: cell-based, Oryctolagus cuniculus; in short: as §2
Cavia porcellus [22] = species on record: Cavia porcellus; assay: Chronotropic activity at L type calcium channel in guinea pig right atrium assessed as decrease in spontaneous beating at 0.1 uM relative to control; type: tissue-based; design: scale not given: the % may be the effect or the level left; conditions: Cardiac atrium
In short: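 Spontaneously beating guinea-pig right atrium: % decrease in rate vs control. Drugs added cumulatively at increasing concentrations, compared with control at each concentration (Student's t-test, P<0.05). Mean ± S.E.M.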

Cavia porcellus [23] = species on record: Cavia porcellus; assay: Activity at L type calcium channel in K+ depolarized guinea pig aortic strip assessed as inhibition of calcium induced contraction at 1 uM; type: tissue-based; design: scale not given: the % may be the effect or the level left; conditions: Aorta
In short: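 Guinea-pig aortic strips depolarized with K+ (80 mM); % inhibition of Ca2+-induced contraction vs control. Drugs added cumulatively, compared with control at each concentration (Student's t-test, P<0.05). Mean ± S.E.M.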

Heart [24] = assay: Cardiovascular activity in perfused guinea pig heart assessed as change in heart rate at 10 nM by ECG; type: functional, Cavia porcellus; in short: as §7
Heart [25] = assay: Cardiovascular activity in perfused guinea pig heart assessed as change in coronary perfusion pressure at 1 uM by ECG; type: functional, Cavia porcellus; in short: as §7
Heart [26] = assay: Cardiovascular activity in perfused guinea pig heart assessed as change in atrioventricular conduction time at 1 uM by ECG; type: functional, Cavia porcellus
Heart [27] = assay: Cardiovascular activity in perfused guinea pig heart assessed as change in ventricular repolarization time at 10 nM by ECG; type: functional, Cavia porcellus; in short: as §7
[28] = as §5; type: cell-based, Oryctolagus cuniculus; in short: as §2

For `COC(=O)C1=C(C)NC(C)=C(C(=O)OC)C1c1c(C(F)(F)F)nc2sccn12`, the Activity (Cavia porcellus [1]) was 90%, the Activity (HEK293 [2]) was “inactive” and the Activity (Cavia porcellus [3]) was 54%. The EC50 [4] was 71 nM, the EC30 (Cavia porcellus [5]) was 570 nM and the Activity (Cavia porcellus [6]) was 34%. The “Log Ki” value [7] was -5.35 and the Activity (HEK293 [8]) was “inactive”.

With `COC(=O)C1=C(C)NC(C)=C(C(=O)OC)C1c1c(Cl)nc2sc(C)cn12` the Activity (Cavia porcellus [9]) was 63%, the IC50 [10] was 2060 nM and the Activity (Cavia porcellus [11]) was 22%. It also gave an EC50 [4] of 56 nM, an Activity (Cavia porcellus [12]) of 19% and an Activity (Cavia porcellus [13]) of 93%. For the same molecule, the Activity (Heart [14]) was -35%, the Activity (Heart [15]) was 6% and the Activity (Heart [16]) was 14%. For the same molecule, the Activity (Heart [17]) was 61%, the Activity (Heart [18]) was -16% and the “Log Ki” value [7] was < -5.

For `COC(=O)C1=C(C)NC(C)=C(C(=O)OC)C1c1ccccc1[N+](=O)[O-]` [NIFEDIPINE], the Activity (Cavia porcellus [1]) was 97%, the Activity (Cavia porcellus [19]) was 70% and the Activity (Heart [20]) was -96%. For the same molecule, the IC50 [21] was 3.6 nM, the Activity (Cavia porcellus [22]) was 85% and the EC50 [4] was 260 nM. The EC30 (Cavia porcellus [5]) was 25 nM, the Activity (Cavia porcellus [23]) was 82% and the Activity (Heart [24]) was -60%. It also gave an Activity (Heart [25]) of -36%, an Activity (Heart [26]) of 66% and an Activity (Heart [27]) of 37%. The “Log Ki” value [7] was -8.83 and the IC50 [28] was 45 nM.
